Experimental findings from ChEMBL document CHEMBL1165896, “Design, synthesis and evaluation of mutual prodrug of 4-biphenylacetic acid and quercetin tetramethyl ether (BPA-QTME) as gastrosparing NSAID” (Eur J Med Chem, 2010) are described below.

Usually inhibition in vivo stands for the relative decrease from the control value, in per cent. A word on the half-life: it is the time needed for the level to fall by half in the phase considered. As usually defined, the logP is a log measure of how a compound divides between an organic and an aqueous phase. One may read the solubility as the concentration that dissolves in the medium under given conditions.

In brackets after ≈: the same amount, converted by molar mass.

The nature of data set [1]: Antioxidant activity in stomach assessed as superoxide dismutase activity measured per mg of protein (RVb = 325.40 +/- 69 U). It counts as functional.
Data set [2] deals with Rattus norvegicus. Briefly: Antiinflammatory activity in Sprague-Dawley rat assessed as reduction in carrageenan-induced paw edema at dose molar equivalent to 15 mg/kg, po after 4 hrs (RVb = 78.4+/- 2.53%). Set-up: scale not given: the % may be the effect or the level left. For orientation: In the carrageenan paw model, swelling and tenderness develop within hours.
The test system of another data set is Mus musculus. Briefly: Analgesic activity in mouse assessed as inhibition of acetic acid-induced writhing at 10 mg/kg, po relative to control. Format: functional. An outline of the steps:
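Male LACCA mice (25–35 g), fasted overnight, dosed orally in 0.5% CMC (0.1 ml/10 g) 1 h before 1% acetic acid, 10 ml/kg i.p. Writhes counted over 20 min starting 3 min post-challenge. % inhibition = (1 − Nt/Nc) × 100 versus vehicle controls. Mean ± SE of five experiments.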
A general note: An intraperitoneal irritant provokes the stretching counted in writhing tests.

Data set [3] relates to Rattus norvegicus. Briefly: Antiinflammatory activity in Sprague-Dawley rat assessed as reduction in carrageenan-induced paw edema at dose molar equivalent to 15 mg/kg, po after 3 hrs (RVb = 81.1+/- 2.43 %). Set-up: scale not given: the % may be the effect or the level left.
Data set [4] is described as follows: Antioxidant activity in stomach assessed as lipid peroxidation measured per mg of protein (RVb = 4.61 +/- 1.28 nmole). Format: functional, tissue-based.
Data set [5] relates to Rattus norvegicus. Briefly: Antiinflammatory activity in Sprague-Dawley rat assessed as reduction in carrageenan-induced paw edema at dose molar equivalent to 15 mg/kg, po after 2 hrs (RVb = 68.8 +/- 2.06%). Set-up: scale not given: the % may be the effect or the level left.
Data set [6] concerns Rattus norvegicus. Briefly: Antiinflammatory activity in Sprague-Dawley rat assessed as reduction in carrageenan-induced paw edema at dose molar equivalent to 15 mg/kg, po after 5 hrs (RVb = 65.2+/- 1.96%). Set-up: scale not given: the % may be the effect or the level left.
Data set [7] in a line: Antioxidant activity in stomach assessed as catalase activity measured per mg of protein (RVb = 28.38 +/- 2.85 U). It counts as functional.
A short description of data set [8]: Antioxidant activity in stomach assessed as myeloperoxidase activity relative to control. Format: functional. An outline of the steps: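 Stomach homogenate from ulcer-study rats (0.01 M phosphate buffer), spun 10,000 rpm, 10 min, 10 °C. Supernatant mixed with o-phenylenediamine (660 µg/ml) and started with 300 mM H2O2; A492 read every 30 s for 5 min. ΔOD/min expressed as % of control activity.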

In data set [9] the test system is Rattus norvegicus. Briefly: Toxicity in Sprague-Dawley rat assessed as ulcer index at dose molar equivalent to 54 mg/kg, po. It counts as organism-based. The arrangement: dose 54 mg/kg, route oral. The note with it: in vivo. An outline of the steps: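 Overnight-fasted Sprague-Dawley rats given oral doses equimolar to BPA 54 mg/kg; vehicle controls. Killed 4 h after dosing; stomachs opened along greater curvature, saline-washed and scored: 0 none, 1 punctiform <1 mm, 3 filiform <5 mm, 4 punctiform >1 mm or filiform >5 mm. Mean ± SE of five experiments.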

Data set [10] can be described thus: Chemical stability assessed as half life of hydrolysis at pH 7.4. Format: physicochemical. Conditions: buffer. An outline of the steps:
(§1)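 Compound dissolved in preheated HCl buffer pH 2 or isotonic phosphate buffer pH 7.4 and held at 37 °C. Pseudo-first-order rate constants taken from semilog plots of concentration versus time.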

Data set [11] can be described thus: Partition coefficient log P by shake flask method. Format: physicochemical. The note with it: octanol/water. An outline of the steps: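 Shake flask in n-octanol/phosphate buffer pH 7.4. Compound-saturated octanol shaken with an equal volume of buffer for 24 h at 25 °C, then left 30 min to separate. Both phases quantified by UV against calibration plots.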

Data set [12] in a line: Stability in presence of 80% human plasma assessed as half life. Format: ADME, cell-free. In a few lines:
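Citrated human plasma diluted 4:1 with isotonic phosphate buffer pH 7.4 (80% plasma), preheated, shaken at 37 °C. Compound added from a 1 mg/ml stock; samples at intervals diluted and read at 253 nm for released BPA. Rate constant and t½ taken from the linear part of the log BPA concentration versus time plot.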

The nature of data set [13]: Chemical stability assessed as half life of hydrolysis at pH 2. Format: physicochemical. The note with it: buffer. In a few lines:
as §1

Data set [14] in a line: Aqueous solubility at pH. 4. Format: physicochemical.

Consider `O=C(O)Cc1ccc(-c2ccccc2)cc1` [FELBINAC], for which the Activity in [1] amounted to 26.2 U/mg protein; in the data set on Rattus norvegicus [2], 25.2%; with Rattus norvegicus [3], 26.5%; in data set [4], 22.6 nM; in the data set with Rattus norvegicus [5], 26.9%; in the data set on Rattus norvegicus [6], 29.1%. The Activity in [7] came to 3.52 U/mg protein; in data set [8] it was 238.47%. Besides, the inhibition in vivo at 10 mg/kg in the data set with Mus musculus turned out to be 68.6%. Further, in the data set on Rattus norvegicus [9], the UI is given as 6.2.

Turning to `COc1cc(OC)c2c(=O)c(OC(=O)Cc3ccc(-c4ccccc4)cc3)c(-c3ccc(OC)c(OC)c3)oc2c1`, the Activity in [1] worked out at 223 U/mg protein; with Rattus norvegicus [2] it was 31.6%; in the data set on Rattus norvegicus [3] it was 37.5%; in data set [4], 6.42 nM; with Rattus norvegicus [5], 34.2%; in the data set on Rattus norvegicus [6], 33.1%. Besides, the Activity in data set [7] was found to be 22.4 U/mg protein; in [8] it was 118.93%. The half-life in [10] was above 38 h; in [12], 0.33 h; in data set [13], above 100 h. In data set [11], this compound came in with a logP of 3.95. In addition, in the data set with Mus musculus, the inhibition in vivo at 10 mg/kg is 62.4%. The compound also displayed a solubility in data set [14] of 14.5 µg/mL (≈ 26.2 µM). Further, in the data set with Rattus norvegicus [9], the UI turned out to be 0.45.
